Screening results as filed in PubChem.
ARNT-TACC3 inh: ARNT/TACC3 interaction disruption | Q9Y6A5 | AlphaScreen His-ARNT PAS-B/GST-TACC3 binding, luminescence; TACC3 fragment carries E629A point mutation | inhibition, % at 9.99 µM | actives 0.66% (n = 390,000) | AID 623870;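 active = mean inhibition of replicates at least 50% and at least half of replicates each reaching 50%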
SR-BI HDL uptake: mouse SR-BI HDL lipid transfer inhibition. Q61009. ldlA[mSR-BI] CHO cells, DiI-HDL uptake fluorescence, 3 h. inhibition, % at 12.5 µM. actives 0.96% (n = 320,000). AID 488896;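 active = mean replicate inhibition of at least 70% and a set share of replicates each scoring 70 or more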
Target sequence (Q61009 whole entry, looked up): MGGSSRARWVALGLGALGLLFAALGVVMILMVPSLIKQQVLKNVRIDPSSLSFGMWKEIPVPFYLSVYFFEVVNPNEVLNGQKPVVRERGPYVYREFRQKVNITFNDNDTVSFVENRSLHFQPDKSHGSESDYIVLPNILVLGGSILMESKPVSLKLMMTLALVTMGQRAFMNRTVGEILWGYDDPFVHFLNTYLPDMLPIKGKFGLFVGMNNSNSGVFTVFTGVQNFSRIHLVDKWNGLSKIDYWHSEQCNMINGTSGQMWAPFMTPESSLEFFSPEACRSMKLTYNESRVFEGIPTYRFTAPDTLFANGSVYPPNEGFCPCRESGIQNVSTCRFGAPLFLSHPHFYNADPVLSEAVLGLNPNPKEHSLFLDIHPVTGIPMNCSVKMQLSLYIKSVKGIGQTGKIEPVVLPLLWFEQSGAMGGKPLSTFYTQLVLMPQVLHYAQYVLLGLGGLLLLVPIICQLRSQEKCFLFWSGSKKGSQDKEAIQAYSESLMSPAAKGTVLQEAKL
NSD2 HMT inh: inhibitors of human histone methyltransferase NSD2; O96028; NSD2 peptide methylation, AlphaScreen, 120 min; inhibition, % at 12.5 µM; actives 0.54% (n = 310,000); in the data active = inhibition above about 50%
SR-BI DiI-HDL act: SR-BI HDL lipid transfer activation. activation, % at 12.5 µM. AID 504775. CHO ldlA[mSR-BI] cells, DiI-HDL uptake fluorescence, 3 h; 100 = double the neutral-control signal. actives 0.096% (n = 320,000);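 active = mean replicate activation of at least 60% and every replicate at or above 60%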
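Material: SR-BI-overexpressing, LDLR-lacking CHO cells; schedule: compound exposure 3 h, 37 °C; reagent: DiI-labelled HDL at 10 µg/mL final; technique: bottom-read fluorescence, 550/595 nm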
Xi reactivation: activators of X-chromosome reactivation in mouse fibroblasts; XiGFP mouse fibroblasts, % GFP-positive cells imaging, 3 d; cells co-treated with 5-aza-dC sensitizer; scaled so ellipticine positive control = 100%; activation, % at 7.58 µM; actives 0.055% (n = 360,000);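 active = mean normalized replicate activation at least 10% and every replicate at or above 10%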
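System: SV40-immortalized XiGFP fibroblast cells, line 68-5-11 / Incubation: 3-day compound exposure, then 15 min fixation at room temperature / Compound: single concentration per compound, delivered by pin transfer / Buffer or medium: DMEM plus 5-aza-dC sensitizer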
sPLA2-III inh: Blocks human group III sPLA2 activity. actives 0.56% (n = 370,000). inhibition, % at 12.2 µM. AID 743126. QFRET BODIPY PC-A2 liposome hydrolysis, fluorescence. Q9NZ20;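 active = inhibition above mean plus 3 SD of compounds lying within the high and low control bounds, cut at about 19% in these data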
Hits are given with their value. Compounds with a hit are over-represented: about 2% of the library has one in this group of screens.

CCOc1ccc(-c2c(C(=O)N/N=C/c3cccs3)nnn2-c2nonc2N)cc1 was read as ARNT-TACC3 inh inactive, SR-BI HDL uptake 81, NSD2 HMT inh inactive, SR-BI DiI-HDL act inactive, Xi reactivation inactive and sPLA2-III inh inactive.
For C=CCNC(=O)N[C@@H](Cc1ccccc1)C(=O)OC the results were ARNT-TACC3 inh inactive, SR-BI HDL uptake inactive, NSD2 HMT inh inactive, SR-BI DiI-HDL act inactive, Xi reactivation inconclusive and sPLA2-III inh inactive.
`COc1cccc(CN(C)CC(=O)Nc2cc3oc4ccccc4c3cc2OC)c1` gave ARNT-TACC3 inh inactive, SR-BI HDL uptake 78, NSD2 HMT inh inactive, SR-BI DiI-HDL act inactive, Xi reactivation inactive and sPLA2-III inh inactive.
Screening CN=C1S/C(=C\c2ccc(OCC(=O)OC)c(OC)c2)C(=O)N1C returned ARNT-TACC3 inh inactive, SR-BI HDL uptake inactive, NSD2 HMT inh inactive, SR-BI DiI-HDL act 441, Xi reactivation inactive and sPLA2-III inh inactive.
For COc1ccc(CNC(=O)C[C@H]2CC[C@@H]3[C@H](COc4ccc(NC(C)=O)cc4C(=O)N3C)O2)cc1 the results were ARNT-TACC3 inh inactive and Xi reactivation inactive.
`O=C(Nc1nc(-c2ccccc2)cs1)c1cccnc1` gave ARNT-TACC3 inh inactive, SR-BI HDL uptake inactive, NSD2 HMT inh inactive, SR-BI DiI-HDL act inactive and sPLA2-III inh inactive.
Cc1ccc(-c2n[nH]c(=S)n2-c2ccccc2)cc1 was read as ARNT-TACC3 inh inactive, SR-BI HDL uptake inactive, NSD2 HMT inh inactive, SR-BI DiI-HDL act inactive and sPLA2-III inh inactive.
`COc1cccc(/C=N/NC(=O)C(=O)Nc2ccccc2OC(F)(F)C(F)F)c1O` gave ARNT-TACC3 inh inactive, SR-BI HDL uptake 110, NSD2 HMT inh inactive, SR-BI DiI-HDL act inactive, Xi reactivation inactive and sPLA2-III inh inactive.
COc1ccccc1-c1nnc2n1N=C(c1ccc(O)c(O)c1)CS2 was read as ARNT-TACC3 inh inactive, SR-BI HDL uptake inactive, NSD2 HMT inh 56.0 and SR-BI DiI-HDL act inactive.
`N#Cc1cccc(C(=O)C(=O)N2CCN(C(=O)OCc3ccccc3)CC2)c1` gave Xi reactivation inactive and sPLA2-III inh inactive.
For COc1cc(/C=C2\CC/C(=C\c3cc(OC)c(O)c(OC)c3)C2=O)cc(OC)c1O the results were ARNT-TACC3 inh inactive, SR-BI HDL uptake inactive, NSD2 HMT inh 61.7, SR-BI DiI-HDL act inactive, Xi reactivation inactive and sPLA2-III inh inactive.
For COc1ccc(NC(=O)N[C@H]2CC[C@H](CCn3cc(-c4ccc(F)cc4)nn3)O[C@@H]2CO)cc1 the results were ARNT-TACC3 inh inactive and Xi reactivation inactive.
O=C(NNC(=O)c1ccc(-c2ccccc2)cc1)c1ccccc1 was read as ARNT-TACC3 inh inactive, SR-BI HDL uptake inactive, NSD2 HMT inh inactive, SR-BI DiI-HDL act inactive, Xi reactivation inactive and sPLA2-III inh inactive.
Screening COc1ccc(-c2cc(C(=O)Nc3nc4ccccc4s3)c3ccccc3n2)cc1OC returned ARNT-TACC3 inh inactive, SR-BI HDL uptake 75, NSD2 HMT inh inactive, SR-BI DiI-HDL act inactive, Xi reactivation inactive and sPLA2-III inh inactive.
`Clc1ccc(Nc2nc(-c3cccnc3)cs2)cc1` gave ARNT-TACC3 inh inactive, SR-BI HDL uptake inactive, NSD2 HMT inh inactive, SR-BI DiI-HDL act inactive and sPLA2-III inh inactive.
`NS(=O)(=O)c1cccc(C(=O)NC2CCSc3ccccc32)c1` (centres undefined) gave ARNT-TACC3 inh inactive, NSD2 HMT inh inactive, Xi reactivation inactive and sPLA2-III inh inactive.
For CCCc1c(C(=O)N/N=C/c2ccccc2C(F)(F)F)nnn1-c1nonc1N the results were ARNT-TACC3 inh inactive, SR-BI HDL uptake 76, NSD2 HMT inh inactive, SR-BI DiI-HDL act inactive, Xi reactivation inactive and sPLA2-III inh inactive.
Cc1cccc(C(=O)N2CCc3cc(-c4nc(NC(=O)CN5CCCC5)sc4C)ccc32)c1 was read as ARNT-TACC3 inh inactive, NSD2 HMT inh inactive, Xi reactivation inactive and sPLA2-III inh inactive.
For CCOc1ccc(-c2c(C(=O)N/N=C/c3sccc3C)nnn2-c2nonc2N)cc1 the results were ARNT-TACC3 inh inactive, SR-BI HDL uptake 87, NSD2 HMT inh inactive, SR-BI DiI-HDL act inactive, Xi reactivation inactive and sPLA2-III inh inactive.
For COc1ccc(N2CCN(c3nc4c(c(=O)n(C)c(=O)n4C)n3CCCc3ccccc3)CC2)cc1 the results were ARNT-TACC3 inh inactive, SR-BI HDL uptake inactive, SR-BI DiI-HDL act 373 and sPLA2-III inh inactive.
`COc1ccccc1CCNC(=O)Cn1c(=O)oc2ccccc21` gave ARNT-TACC3 inh inactive, SR-BI HDL uptake inactive, NSD2 HMT inh inactive, SR-BI DiI-HDL act inactive, Xi reactivation inactive and sPLA2-III inh inactive.
`COc1ccc(-c2c(C)cc3oc(=O)cc(-c4ccccc4)c3c2C)cc1` gave ARNT-TACC3 inh inactive, SR-BI HDL uptake inactive, SR-BI DiI-HDL act inactive, Xi reactivation inactive and sPLA2-III inh inactive.
`Cc1ccccc1-n1nc(-c2cccnc2)cc1C(=O)N/N=C/c1ccncc1` gave ARNT-TACC3 inh inactive, SR-BI HDL uptake inactive, NSD2 HMT inh inactive, SR-BI DiI-HDL act inactive, Xi reactivation inactive and sPLA2-III inh inactive.
For CCOc1ccc(S(=O)(=O)NCCC(=O)N(C)CC(=O)Nc2ccc(OC)cc2)cc1 the results were ARNT-TACC3 inh inactive, SR-BI HDL uptake inactive, SR-BI DiI-HDL act inactive, Xi reactivation inactive and sPLA2-III inh inactive.
CCc1ccc(NC(=O)c2ccc(OC)c([N+](=O)[O-])c2)cc1 was read as ARNT-TACC3 inh inactive, SR-BI HDL uptake 76, NSD2 HMT inh inactive, SR-BI DiI-HDL act inactive, Xi reactivation inactive and sPLA2-III inh inactive.
COc1cccc(CNC(=O)CCCn2nc(C)c3c(C)n(-c4ccccc4)nc3c2=O)c1 was read as ARNT-TACC3 inh inactive, SR-BI HDL uptake inactive, NSD2 HMT inh inactive, SR-BI DiI-HDL act inactive, Xi reactivation inactive and sPLA2-III inh inactive.
`COc1ccc(CN2C(=O)c3cccnc3C2=O)cc1S(=O)(=O)NCc1ccc(C)cc1` gave ARNT-TACC3 inh inactive, SR-BI HDL uptake inactive, NSD2 HMT inh inactive, SR-BI DiI-HDL act inactive, Xi reactivation inactive and sPLA2-III inh inactive.
`Cc1c(-c2ccccc2)nc2ccccc2c1C(=O)Oc1ccc([N+](=O)[O-])cc1` gave ARNT-TACC3 inh inactive, SR-BI HDL uptake 88, NSD2 HMT inh inactive, SR-BI DiI-HDL act inactive and sPLA2-III inh inactive.
For Cc1ccc(S(=O)(=O)N(C)c2ccc(OCC(=O)NCC3(N(C)C)CCCCC3)cc2)cc1 the results were ARNT-TACC3 inh inactive, SR-BI HDL uptake 83, NSD2 HMT inh inactive, SR-BI DiI-HDL act inactive, Xi reactivation inactive and sPLA2-III inh inactive.
